Test results: ChEMBL document CHEMBL5724801, “EUbOPEN Chemogenomics Library - Multiplex” (2024)
Several values for one entry are separate records, joined by “and”; a condition that tells them apart may be missing. Equal values may be shown once.

System: Fibroblast
Assay: Multiplex assay against human fibroblast
Format: toxicity, cell-based
In short: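 Live cells were stained at seeding with Hoechst33342, BioTracker Green Microtubule Cytoskeleton Dye, MitoTracker Red and Annexin V Alexa Fluor 680. Following compound addition, they were imaged on a CQ1 microscope at 37°C and 5% CO2 and gated by CellPathfinder machine learning into Hoechst high-intensity objects or normal cells, with normal cells split into healthy, pyknosed or fragmented nuclei and pyknosed cells into mitotic or apoptotic. Tubulin, mitochondrial-mass and membrane-permeability phenotypes are per cents of healthy-nucleus cells.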

[1] = 12 h, 1 µM, compound concentration 1 uM
[2] = 12 h, 10 µM, compound concentration 10 uM
[3] = 24 h, 1 µM, compound concentration 1 uM
[4] = 24 h, 10 µM, compound concentration 10 uM
[5] = 48 h, 1 µM, compound concentration 1 uM
[6] = 48 h, 10 µM, compound concentration 10 uM

## CC(=O)Nc1cccc2c1c(Sc1ccc(Cl)cc1)c(C)n2CC(=O)O [AZD1981]
[1]
  Population Apoptotic (%): 27% and 37%
  Population Fragmented Nuclei (%): 18% and 31%
  Population Healthy Nuclei (%): 61% and 47%
  Population Hoechst High Intensity Objects (%): 1% and 3%
  Population Mitochondria Different-Phenotype (%): 9% and 7%
  Population Mitotic Cells (%): 72% and 62%
  Population Normal (%): 98% and 96%
  Population Pyknosed Nuclei (%): 19% and 21%
  Population Tubulin-Different-Phenotype (%): 33% and 55%
  Total Cell Count: 173 and 118
[2]
  Population Apoptotic (%): 40% and 33%
  Population Fragmented Nuclei (%): 16% and 35%
  Population Healthy Nuclei (%): 64% and 42%
  Population Hoechst High Intensity Objects (%): 3% and 4%
  Population Membrane Permeable-Phenotype (%): 2% and 8%
  Population Mitochondria Different-Phenotype (%): 3% and 0%
  Population Mitotic Cells (%): 60% and 66%
  Population Normal (%): 96% and 95%
  Population Pyknosed Nuclei (%): 19% and 22%
  Population Tubulin-Different-Phenotype (%): 24% and 35%
  Total Cell Count: 133 and 112
[3]
  Population Apoptotic (%): 53% and 36%
  Population Fragmented Nuclei (%): 19% and 30%
  Population Healthy Nuclei (%): 63% and 53%
  Population Hoechst High Intensity Objects (%): 6% and 3%
  Population Membrane Permeable-Phenotype (%): 2% and 7%
  Population Mitochondria Different-Phenotype (%): 2% and 7%
  Population Mitotic Cells (%): 46% and 63%
  Population Normal (%): 93% and 96%
  Population Pyknosed Nuclei (%): 16% and 15%
  Population Tubulin-Different-Phenotype (%): 28% and 53%
  Total Cell Count: 168 and 128
[4]
  Population Apoptotic (%): 41% and 55%
  Population Fragmented Nuclei (%): 13% and 36%
  Population Healthy Nuclei (%): 68% and 43%
  Population Hoechst High Intensity Objects (%): 4% and 6%
  Population Mitochondria Different-Phenotype (%): 5% and 0%
  Population Mitotic Cells (%): 58% and 45%
  Population Normal (%): 95% and 93%
  Population Pyknosed Nuclei (%): 18% and 20%
  Population Tubulin-Different-Phenotype (%): 17% and 40%
  Total Cell Count: 135 and 104
[5]
  Population Apoptotic (%): 54% and 57%
  Population Fragmented Nuclei (%): 23% and 34%
  Population Healthy Nuclei (%): 61% and 54%
  Population Hoechst High Intensity Objects (%): 6% and 3%
  Population Membrane Permeable-Phenotype (%): 1% and 8%
  Population Mitochondria Different-Phenotype (%): 6% and 2%
  Population Mitotic Cells (%): 45% and 42%
  Population Normal (%): 93% and 96%
  Population Pyknosed Nuclei (%): 15% and 11%
  Population Tubulin-Different-Phenotype (%): 33% and 52%
  Total Cell Count: 171 and 129
[6]
  Population Apoptotic (%): 64% and 40%
  Population Fragmented Nuclei (%): 21% and 43%
  Population Healthy Nuclei (%): 64% and 42%
  Population Hoechst High Intensity Objects (%): 4%
  Population Membrane Permeable-Phenotype (%): 0% and 11%
  Population Mitochondria Different-Phenotype (%): 2% and 0%
  Population Mitotic Cells (%): 35% and 60%
  Population Normal (%): 95%
  Population Pyknosed Nuclei (%): 13% and 15%
  Population Tubulin-Different-Phenotype (%): 25% and 54%
  Total Cell Count: 134 and 105

## COCCNc1cc(NC(=O)N2CCCc3cc(CN4CCN(C)CC4=O)c(C=O)nc32)ncc1C#N [FGF401]
[1]
  Population Apoptotic (%): 10.64% and 13.95%
  Population Fragmented Nuclei (%): 11.5% and 4.82%
  Population Healthy Nuclei (%): 65% and 77.91%
  Population Hoechst High Intensity Objects (%): 0%
  Population Membrane Permeable-Phenotype (%): 3.85% and 1.03%
  Population Mitochondria Different-Phenotype (%): 6.15% and 8.25%
  Population Mitotic Cells (%): 89.36% and 86.05%
  Population Normal (%): 100%
  Population Pyknosed Nuclei (%): 23.5% and 17.27%
  Population Tubulin-Different-Phenotype (%): 13.08% and 10.31%
  Total Cell Count: 200 and 249
[2]
  Population Apoptotic (%): 14.63% and 19.35%
  Population Fragmented Nuclei (%): 15.03% and 6.59%
  Population Healthy Nuclei (%): 58.17% and 76.37%
  Population Hoechst High Intensity Objects (%): 0%
  Population Membrane Permeable-Phenotype (%): 3.37% and 5.76%
  Population Mitochondria Different-Phenotype (%): 11.24% and 10.07%
  Population Mitotic Cells (%): 85.37% and 80.65%
  Population Normal (%): 100%
  Population Pyknosed Nuclei (%): 26.8% and 17.03%
  Population Tubulin-Different-Phenotype (%): 22.47% and 25.9%
  Total Cell Count: 153 and 182
[3]
  Population Apoptotic (%): 11.11% and 15.38%
  Population Fragmented Nuclei (%): 11.01% and 5.33%
  Population Healthy Nuclei (%): 68.35% and 89.34%
  Population Hoechst High Intensity Objects (%): 0%
  Population Membrane Permeable-Phenotype (%): 7.38% and 0.46%
  Population Mitochondria Different-Phenotype (%): 4.7% and 6.42%
  Population Mitotic Cells (%): 88.89% and 84.62%
  Population Normal (%): 100%
  Population Tubulin-Different-Phenotype (%): 9.4% and 12.84%
  Total Cell Count: 218 and 244
[4]
  Population Apoptotic (%): 8.57% and 3.23%
  Population Fragmented Nuclei (%): 12.26% and 4.02%
  Population Healthy Nuclei (%): 65.16% and 80.4%
  Population Hoechst High Intensity Objects (%): 0%
  Population Membrane Permeable-Phenotype (%): 8.91% and 3.75%
  Population Mitochondria Different-Phenotype (%): 6.93% and 8.75%
  Population Mitotic Cells (%): 91.43% and 96.77%
  Population Normal (%): 100%
  Population Pyknosed Nuclei (%): 22.58% and 15.58%
  Population Tubulin-Different-Phenotype (%): 17.82% and 16.88%
  Total Cell Count: 155 and 199
[5]
  Population Fragmented Nuclei (%): 9.45% and 6.06%
  Population Healthy Nuclei (%): 81.89% and 88.26%
  Population Hoechst High Intensity Objects (%): 0%
  Population Membrane Permeable-Phenotype (%): 0.48% and 1.29%
  Population Mitochondria Different-Phenotype (%): 12.02% and 2.58%
  Population Mitotic Cells (%): 63.64% and 93.33%
  Population Normal (%): 100%
  Population Pyknosed Nuclei (%): 8.66% and 5.68%
  Population Tubulin-Different-Phenotype (%): 2.88% and 11.59%
  Total Cell Count: 254 and 264
[6]
  Population Apoptotic (%): 27.27% and 18.18%
  Population Fragmented Nuclei (%): 9.49% and 6.84%
  Population Healthy Nuclei (%): 83.54% and 87.37%
  Population Hoechst High Intensity Objects (%): 0%
  Population Membrane Permeable-Phenotype (%): 1.52% and 1.81%
  Population Mitotic Cells (%): 72.73% and 81.82%
  Population Normal (%): 100%
  Population Pyknosed Nuclei (%): 6.96% and 5.79%
  Population Tubulin-Different-Phenotype (%): 9.85% and 22.29%
  Total Cell Count: 158 and 190

## CN1C[C@H](C(=O)N[C@]2(C)O[C@@]3(O)[C@@H]4CCCN4C(=O)[C@H](Cc4ccccc4)N3C2=O)C[C@@H]2c3cccc4[nH]cc(c34)C[C@H]21.CS(=O)(=O)O [DIHYDROERGOTAMINE MESYLATE]
[1]
  Population Apoptotic (%): 25% and 47%
  Population Fragmented Nuclei (%): 13% and 32%
  Population Healthy Nuclei (%): 70% and 51%
  Population Hoechst High Intensity Objects (%): 1% and 7%
  Population Membrane Permeable-Phenotype (%): 1% and 6%
  Population Mitochondria Different-Phenotype (%): 1% and 5%
  Population Mitotic Cells (%): 75% and 52%
  Population Normal (%): 98% and 92%
  Population Pyknosed Nuclei (%): 16%
  Population Tubulin-Different-Phenotype (%): 23% and 31%
  Total Cell Count: 127 and 155
[2]
  Population Apoptotic (%): 57% and 31%
  Population Fragmented Nuclei (%): 27% and 33%
  Population Healthy Nuclei (%): 65% and 45%
  Population Hoechst High Intensity Objects (%): 0% and 8%
  Population Membrane Permeable-Phenotype (%): 0% and 2%
  Population Mitochondria Different-Phenotype (%): 5% and 0%
  Population Mitotic Cells (%): 42% and 68%
  Population Normal (%): 100% and 91%
  Population Pyknosed Nuclei (%): 7% and 21%
  Total Cell Count: 92 and 114
[3]
  Population Apoptotic (%): 38% and 47%
  Population Fragmented Nuclei (%): 14% and 30%
  Population Healthy Nuclei (%): 75% and 56%
  Population Hoechst High Intensity Objects (%): 1% and 4%
  Population Membrane Permeable-Phenotype (%): 0% and 7%
  Population Mitochondria Different-Phenotype (%): 0% and 3%
  Population Mitotic Cells (%): 61% and 52%
  Population Normal (%): 98% and 95%
  Population Pyknosed Nuclei (%): 10% and 13%
  Population Tubulin-Different-Phenotype (%): 18% and 50%
  Total Cell Count: 130 and 149
[4]
  Population Apoptotic (%): 55% and 31%
  Population Fragmented Nuclei (%): 17% and 35%
  Population Healthy Nuclei (%): 72% and 43%
  Population Hoechst High Intensity Objects (%): 1% and 5%
  Population Membrane Permeable-Phenotype (%): 0% and 6%
  Population Mitochondria Different-Phenotype (%): 1% and 0%
  Population Mitotic Cells (%): 44% and 68%
  Population Normal (%): 98% and 94%
  Population Pyknosed Nuclei (%): 10% and 20%
  Total Cell Count: 89 and 113
[5]
  Population Apoptotic (%): 57% and 53%
  Population Fragmented Nuclei (%): 20% and 38%
  Population Healthy Nuclei (%): 68% and 50%
  Population Hoechst High Intensity Objects (%): 1% and 5%
  Population Membrane Permeable-Phenotype (%): 0% and 6%
  Population Mitochondria Different-Phenotype (%): 2% and 6%
  Population Mitotic Cells (%): 42% and 46%
  Population Normal (%): 98% and 94%
  Population Pyknosed Nuclei (%): 10% and 11%
  Population Tubulin-Different-Phenotype (%): 30% and 48%
  Total Cell Count: 134 and 139
[6]
  Population Apoptotic (%): 63% and 76%
  Population Fragmented Nuclei (%): 21% and 44%
  Population Healthy Nuclei (%): 65% and 44%
  Population Hoechst High Intensity Objects (%): 3%
  Population Membrane Permeable-Phenotype (%): 1% and 11%
  Population Mitochondria Different-Phenotype (%): 3% and 5%
  Population Mitotic Cells (%): 36% and 23%
  Population Normal (%): 96%
  Population Pyknosed Nuclei (%): 12% and 10%
  Population Tubulin-Different-Phenotype (%): 20% and 55%
  Total Cell Count: 91 and 126
